We go through 32 molecules from ChEMBL document CHEMBL1128590, “erbB-2 oncogene inhibition by geldanamycin derivatives: synthesis, mechanism of action, and structure-activity relationships” (J Med Chem, 1995).

Molecules are shown by their SMILES. Calls of active or inactive are those of the source. No cut-off for these calls is given here.

Test [1] deals with Mus musculus. Kind of test: In vivo inhibition of p185 phosphotyrosine in nu/nu nude mice bearing Fisher rat embryo cells transfected with human erbB-2 (inactive). It counts as functional, organism-based.
For test [2], the system named is SK-BR-3. Kind of test: In vitro inhibition of p185 erbB-2 oncoprotein in human breast cancer SK-BR-3 cells. Format: functional, cell-based. The method in brief:
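Cellular assay with read-out as depletion of p185 erbB-2 protein after drug treatment of the cells. This depletion tracks inhibition of p185 autophosphorylation.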

Test [3] has as its system Mus musculus. As to the kind of experiment: In vivo inhibition of p185 phosphotyrosine in nu/nu nude mice bearing Fisher rat embryo cells transfected with human erbB-2. It counts as functional. The arrangement: concentration or dose not given beside the values.
For test [4], the system named is Mus musculus. Kind of test: In vivo inhibition of p185 phosphotyrosine in nu/nu nude mice bearing Fisher rat embryo cells transfected with human erbB-2 at 200 mg/kg. It counts as functional. The method in brief: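 Nude CD-1 (nu/nu) mice bearing subcutaneous FRE/erbB-2 tumours were dosed ip at 200 mg/kg at days 12-14 (~1 cm tumours). Tumours were removed 3 h later and extracted for p185 phosphotyrosine. The value is percent inhibition.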

Test [5] has as its system Mus musculus. As to the kind of experiment: In vivo inhibition of p185 phosphotyrosine in nu/nu nude mice bearing Fisher rat embryo cells transfected with human erbB-2 at 400 mg/kg. It counts as functional. The method in brief:
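FRE/erbB-2 cells were implanted subcutaneously in CD-1 (nu/nu) mice. At days 12-14 (~1 cm) the mice received 400 mg/kg ip. After 3 h, tumours were excised and extracted to isolate p185 phosphotyrosine. The value is percent inhibition.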

A word on the IC50: it is the concentration that inhibits the measured activity by half. As usually defined, the Inhibition is the drop in the measured response relative to a control, in per cent. Usually inhibition in vivo stands for the share of the control response that was lost under treatment.

As to `CO[C@H]1/C=C\C=C(/C)C(=O)NC2=CC(=O)C(N3CCC3)=C(C[C@@H](C)C[C@H](OC)[C@H](OC(N)=O)[C@@H](C)/C=C(\C)[C@@H]1OC(N)=O)C2=O`, in test [1], the inhibition result was “inactive”. This molecule came in with an IC50 in test [2] of 50 nM.
Consider `CO[C@H]1C[C@H](C)CC2=C(N)C(=O)C=C(NC(=O)/C(C)=C/CC[C@H](OC)[C@@H](OC(N)=O)/C(C)=C/[C@H](C)[C@H]1O)C2=O`, for which the Inhibition in test [3] came to 45%. This molecule also came in with an IC50 in test [2] of 37 nM.
In the case of `CO[C@H]1/C=C\C=C(/C)C(=O)N(CC(=O)c2cccc3ccccc23)C2=CC(=O)C(N)=C(C[C@@H](C)C[C@H](OC)[C@H](O)[C@@H](C)/C=C(\C)[C@@H]1OC(N)=O)C2=O`, the inhibition entry in test [1] is “inactive”. In addition, the IC50 in test [2] turned out to be 70 nM.
For `CO[C@H]1/C=C\C=C(/C)C(=O)NC2=CC(=O)C(N3CCC3)=C(C[C@@H](C)C[C@H](OC)[C@H](OC(=O)NS(=O)(=O)NC(C)C)[C@@H](C)/C=C(\C)[C@@H]1OC(N)=O)C2=O`, in that order: “inactive” and 140 nM.
`CO[C@H]1C[C@H](C)CC2=C(N3CCC3)C(=O)C=C(NC(=O)/C(C)=C/CC[C@H](OC)[C@@H](OC(N)=O)/C(C)=C/[C@H](C)[C@@H]1F)C2=O`: in test [1], the inhibition result is “inactive”. Further, in test [2], the IC50 is 40 nM.
For `CO[C@H]1/C=C\C=C(/C)C(=O)N(CC(=O)c2ccc(Cl)c(Cl)c2)C2=CC(=O)C(N)=C(C[C@@H](C)C[C@H](OC)[C@H](O)[C@@H](C)/C=C(\C)[C@@H]1OC(N)=O)C2=O`, in that order: “inactive” and 80 nM.
As to `CO[C@H]1/C=C\C=C(/C)C(=O)NC2=CC(=O)C(N)=C(C[C@@H](C)C[C@H](OC)[C@@H](F)[C@@H](C)/C=C(\C)[C@@H]1OC(N)=O)C2=O`, in test [4], testing at 200 mg/kg gave an inhibition in vivo of 46%. The same molecule yielded a half-maximal inhibitory concentration (IC50) in test [2] of 140 nM.
`CO[C@H]1/C=C\C=C(/C)C(=O)NC2=CC(=O)C(N3CCC3)=C(C[C@@H](C)C[C@H](OC)[C@H](O)[C@@H](C)/C=C(\C)[C@@H]1OC(N)=O)C2=O`: the Inhibition in test [3] was 61%.
Take `CO[C@H]1/C=C\C=C(/C)C(=O)N(CC(=O)c2ccc3ccccc3c2)C2=CC(=O)C(N)=C(C[C@@H](C)C[C@H](OC)[C@H](O)[C@@H](C)/C=C(\C)[C@@H]1OC(N)=O)C2=O`: the inhibition entry in test [1] was “inactive”. Further, in test [2], the concentration for half-maximal inhibition (IC50) is 200 nM.
In the case of `CO[C@H]1/C=C\C=C(/C)C(=O)NC2=CC(=O)C(N3CCC3)=C(C[C@@H](C)C[C@H](OC)[C@H](OC(C)=O)[C@@H](C)/C=C(\C)[C@@H]1OC(N)=O)C2=O`, in test [4], the inhibition in vivo at 200 mg/kg amounted to 78%. Besides, inhibition in test [2] was half-maximal at 70 nM (IC50).
In the case of `CO[C@H]1/C=C\C=C(/C)C(=O)NC2=CC(=O)C(NC(C)C)=C(C[C@@H](C)C[C@H](OC)[C@H](O)[C@@H](C)/C=C(\C)[C@@H]1OC(N)=O)C2=O`, the Inhibition in test [3] is on record as 87%.
For the molecule `CNC1=C2C[C@@H](C)C[C@H](OC)[C@H](O)[C@@H](C)/C=C(\C)[C@H](OC(N)=O)[C@@H](OC)/C=C\C=C(/C)C(=O)NC(=CC1=O)C2=O`, the Inhibition in test [3] worked out at 18%.
For the molecule `C=CCNC1=C2C[C@@H](C)C[C@H](OC)[C@@H](F)[C@@H](C)/C=C(\C)[C@H](OC(N)=O)[C@@H](OC)CC/C=C(\C)C(=O)NC(=CC1=O)C2=O`, the inhibition result in test [1] is “inactive”. The half-inhibitory concentration (IC50) in test [2] was 1200 nM.
The like results for `CO[C@H]1/C=C\C=C(/C)C(=O)NC2=CC(=O)C(N3CCC3)=C(C[C@@H](C)C[C@H](OC)[C@@H](F)[C@@H](C)/C=C(\C)[C@@H]1OC(N)=O)C2=O` were, in that order, “inactive” and 170 nM.
As to `COC1=C2C[C@@H](C)C[C@H](OC)[C@H](O)[C@@H](C)/C=C(\C)[C@H](OC(N)=O)[C@@H](OC)/C=C\C=C(/C)C(=O)NC(=CC1=O)C2=O`, the inhibition entry in test [1] is “inactive”.
In the case of `CO[C@H]1/C=C\C=C(/C)C(=O)NC2=CC(=O)C(N)=C(C[C@@H](C)C[C@H](OC)[C@H](O)[C@@H](C)/C=C(\C)[C@@H]1OC(N)=O)C2=O`, testing at 400 mg/kg in test [5] gave an inhibition in vivo of 59%.
Same read-out and setting: with `CO[C@H]1C[C@H](C)CC2=C(N3CCC3)C(=O)C=C(NC(=O)/C(C)=C/CC[C@H](OC)[C@@H](OC(N)=O)/C(C)=C/[C@H](C)[C@H]1O)C2=O` the figure was 44%.
`CNC1=C2C[C@@H](C)C[C@H](OC)C(=O)[C@@H](C)/C=C(\C)[C@H](OC(N)=O)[C@@H](OC)/C=C\C=C(/C)C(=O)NC(=CC1=O)C2=O`: the inhibition entry in test [1] was “inactive”. Moreover, inhibition in test [2] was half-maximal at 34 nM (IC50).
For `COc1ccccc1C(=O)CN1C(=O)/C(C)=C/C=C\[C@H](OC)[C@@H](OC(N)=O)/C(C)=C/[C@H](C)[C@@H](O)[C@@H](OC)C[C@H](C)CC2=C(N)C(=O)C=C1C2=O`, the Inhibition in test [3] came out at 50%. The half-inhibitory concentration (IC50) in test [2] turned out to be 600 nM.
In the case of `C=CCNC1=C2C[C@@H](C)C[C@H](OC)[C@H](O)[C@@H](C)/C=C(\C)[C@H](OC(N)=O)[C@@H](OC)/C=C\C=C(/C)C(=O)NC(=CC1=O)C2=O` [TANESPIMYCIN], in test [3], the Inhibition is recorded as 56%.
In test [2], `COc1ccccc1C(=O)CN1C(=O)/C(C)=C/CC[C@H](OC)[C@@H](OC(N)=O)/C(C)=C/[C@H](C)[C@@H](O)[C@@H](OC)C[C@H](C)CC2=C(N)C(=O)C=C1C2=O` showed an IC50 of 200 nM.
`CO[C@H]1/C=C\C=C(/C)C(=O)N(CC(=O)c2ccc([N+](=O)[O-])cc2)C2=CC(=O)C(N)=C(C[C@@H](C)C[C@H](OC)[C@H](O)[C@@H](C)/C=C(\C)[C@@H]1OC(N)=O)C2=O` registered an IC50 in test [2] of 90 nM.
In the case of `CO[C@H]1C[C@H](C)CC2=C(N3CCC3)C(=O)C=C(NC(=O)/C(C)=C/C=C\[C@H](OC)[C@@H](OC(N)=O)/C(C)=C/[C@H](C)C1=O)C2=O`, the inhibition result in test [1] was “inactive”. The molecule also displayed an IC50 in test [2] of 34 nM.
Consider `COc1ccc(C(=O)CN2C(=O)/C(C)=C/C=C\[C@H](OC)[C@@H](OC(N)=O)/C(C)=C/[C@H](C)[C@@H](O)[C@@H](OC)C[C@H](C)CC3=C(N)C(=O)C=C2C3=O)cc1`, for which it took 1200 nM to reach half-maximal inhibition in test [2] (IC50).
The molecule `CO[C@H]1C[C@H](C)CC2=C(NC(C)C)C(=O)C=C(NC(=O)/C(C)=C/C=C\[C@H](OC)[C@@H](OC(N)=O)/C(C)=C/[C@H](C)/C1=N/O)C2=O` registered a concentration for half-maximal inhibition (IC50) in test [2] of 270 nM.
The same measure, in the same setting: the value for `CO[C@H]1/C=C\C=C(/C)C(=O)NC2=CC(=O)C(N3CCC3)=C(C[C@@H](C)C[C@H](OC)[C@H](O)[C@@H](C)/C=C(\C)[C@@H]1NC(N)=O)C2=O` was 2600 nM; that for `CO[C@H]1/C=C\C=C(/C)C(=O)NC2=CC(=O)C(NC3CCC3)=C(C[C@@H](C)C[C@H](OC)[C@H](O)[C@@H](C)/C=C(\C)C1=O)C2=O` was over 3700 nM.
With `CO[C@H]1C[C@H](C)CC2=C(N3CCC3)C(=O)C=C(NC(=O)/C(C)=C/C=C\[C@H](OC)[C@@H](OC(N)=O)/C(C)=C/[C@H](C)/C1=N/O)C2=O`, the inhibition result in test [1] is “inactive”. The same molecule registered a half-maximal inhibitory concentration (IC50) in test [2] of 1100 nM.
As for `C=CCNC1=C2C[C@@H](C)C[C@H](OC)[C@H](OC(=O)NS(=O)(=O)N3CCC3)[C@@H](C)/C=C(\C)[C@H](OC(N)=O)[C@@H](OC)/C=C\C=C(/C)C(=O)NC(=CC1=O)C2=O`, the half-inhibitory concentration (IC50) in test [2] is 800 nM.
For `CO[C@H]1/C=C\C=C(/C)C(=O)NC2=CC(=O)C(N3CCC3)=C(C[C@@H](C)C[C@H](OC)[C@H](OC(=O)NS(=O)(=O)N3CCN(C)CC3)[C@@H](C)/C=C(\C)[C@@H]1OC(N)=O)C2=O`, in test [1], the inhibition result is “inactive”. The molecule further displayed a 50% inhibitory concentration (IC50) in test [2] of 190 nM.
As for `CO[C@H]1/C=C\C=C(/C)C(=O)NC2=CC(=O)C(N)=C(C[C@@H](C)C[C@H](OC)[C@H](O)[C@@H](C)/C=C(\C)[C@@H]1O)C2=O`, in test [2], the 50% inhibitory concentration (IC50) was over 3900 nM.
The molecule `C=CCNC1=C2C[C@@H](C)C[C@H](OC)[C@@H](F)[C@@H](C)/C=C(\C)[C@H](OC(N)=O)[C@@H](OC)/C=C\C=C(/C)C(=O)NC(=CC1=O)C2=O` had an Inhibition in test [3] of 50%. In test [2], this molecule gave an IC50 of 260 nM.
